Assay results gathered from unrelated publications.
Lines come from different studies, so protocols differ.
Organism: Candida albicans
Effect on: microbial growth
Method: broth dilution

SMILES	test system	conditions	MIC
N#CC(=C1C=CC(=NOC(=O)c2ccccc2)C=C1)c1ccccc1	ATCC10231	48 h	256 µg/mL
C/C(=N\C(=S)/N=C(\C)c1c(O)c2ccccc2oc1=O)c1c(O)c2ccccc2oc1=O	–	48 h	3.9 µg/mL
CC(=O)N1CCN(c2ccc(OCC3COC(Cn4ccnc4)(c4ccc(Cl)cc4Cl)O3)cc2)CC1 (centres unmarked)	14936	48 h	2 µM
Cc1ccc(N=Nc2c(N)nn3c(-c4ccc(C)cc4)cc(-c4ccc(OCc5ccccc5)cc4)nc23)cc1	ATCC10231	–	31.3 µg/mL
C/C(=N\C(=O)/N=C(\C)c1c(O)c2ccccc2oc1=O)c1c(O)c2ccccc2oc1=O	–	48 h	31.2 µg/mL
C#CCOC(=O)ON=C1C=CC(=C(C#N)c2ccccc2)C=C1	ATCC10231	48 h	4 µg/mL
OC(Cn1cncn1)(Cn1cncn1)c1ccc(F)cc1F	8	24 h	1 µg/mL
OC(Cn1cncn1)(Cn1cncn1)c1ccc(F)cc1F	ATCC90028	48 h	8 µg/mL
C[C@@H]1[C@H](O)[C@@H](C)/C=C/C=C/C=C/C=C/C=C/C=C/C=C/[C@H](O[C@@H]2O[C@H](C)[C@@H](O)[C@H](N)[C@@H]2O)C[C@@H]2O[C@](O)(C[C@@H](O)C[C@@H](O)[C@H](O)CC[C@@H](O)C[C@@H](O)CC(=O)O[C@H]1C)C[C@H](O)[C@H]2C(=O)O	17546	48 h	< 0.25 µM
CCn1c2ccccc2c2cc(CNC)ccc21	SN152	24 h	64 µg/mL
C/C(=N\c1nc(N)nc(/N=C(\C)c2c(O)c3ccccc3oc2=O)n1)c1c(O)c2ccccc2oc1=O	–	48 h	62.5 µg/mL
Nc1nn2c(-c3ccc(Cl)cc3Cl)cc(-c3ccc(OCc4ccccc4)cc3)nc2c1N=Nc1ccc(F)cc1	ATCC10231	–	62.5 µg/mL
CC(=O)N1CCN(c2ccc(OCC3COC(Cn4ccnc4)(c4ccc(Cl)cc4Cl)O3)cc2)CC1 (centres unmarked)	ATCC10231	48 h	8 µg/mL
COc1ccc(N2N=C(C(=O)c3ccc(Nc4cnccn4)cc3)SC2=C(C#N)C#N)cc1	ATCC10231	–	12.5 µg/mL
CC(C)c1ccc(/C=C2\N=C(SCC(=O)O)N(c3ccccc3)C2=O)cc1	ATCC10 ATCC10231	–	21 µg/mL
N#CC(=C1C=CC(=NOC(=O)OCc2ccccc2)C=C1)c1ccccc1	ATCC10231	48 h	256 µg/mL
Cc1ccc(N=Nc2c(N)nn3c(-c4ccc(Cl)cc4Cl)cc(-c4ccc(OCc5ccccc5)cc4)nc23)cc1	ATCC10231	–	31.3 µg/mL
CC(=O)C1=NN(c2ccc([N+](=O)[O-])cc2)C(=C(C#N)C(=O)c2ccc(Nc3cnccn3)cc2)S1	ATCC10231	–	6.25 µg/mL
CC(=O)N1CCN(c2ccc(OCC3COC(Cn4ccnc4)(c4ccc(Cl)cc4Cl)O3)cc2)CC1 (centres unmarked)	–	48 h	1.95 µg/mL
CC(=O)C1=NN(c2ccccc2)C(=C(C#N)C(=O)c2ccc(Nc3cnccn3)cc2)S1	ATCC10231	–	100 µg/mL
COc1ccc(N=Nc2c(N)nn3c(-c4ccc(C)cc4)cc(-c4ccc(OCc5ccccc5)cc4)nc23)cc1	ATCC10231	–	62.5 µg/mL
OC(Cn1cncn1)(Cn1cncn1)c1ccc(F)cc1F	SP3903	48 h	4 µM
N=c1sc(C(=O)c2ccc(Nc3cnccn3)cc2)nn1-c1ccccc1	ATCC10231	–	100 µg/mL
Cc1ccc(-c2cc(-c3ccc(OCc4ccccc4)cc3)nc3c(N=Nc4ccc(F)cc4)c(N)nn23)cc1	ATCC10231	–	62.5 µg/mL
CCON=C1C=CC(=C(C#N)c2ccccc2)C=C1	ATCC10231	48 h	256 µg/mL
C/C(=N\C1CCCCC1/N=C(\C)c1c(O)c2ccccc2oc1=O)c1c(O)c2ccccc2oc1=O (centres unmarked)	–	48 h	31.2 µg/mL
